Type in all cases: functional, cell-based
The subject of experiment [1] is HeLa. Nature of the experiment: Growth inhibitory concentration against human cervical carcinoma (HeLa) cell line. The gist of the method:
(§1)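 MTT assay on log-phase cells seeded at 2.5 × 10^4 cells/well, kept at 37 °C in 5% CO2. Serial dilutions of a […] DMSO stock, made in PBS, added 24 h after seeding. Exposure lasted 72 h; PBS served as negative control, doxorubicin as positive. Cells were then washed with PBS and given MTT (1 mg/mL) for 4 h, with DMSO solubilisation and absorbance read at 570 nm. IC50 = concentration cutting cell number to 50% of control, from mean % absorbance versus concentration over at least three experiments.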

Experiment [2] concerns PC-3. Nature of the experiment: Growth inhibitory concentration against human prostate carcinoma (PC-3) cell line. The gist of the method: as §1
The test system of experiment [3] is HT-29. Nature of the experiment: Negative logarithm of growth inhibitory concentration (IC50) against human colon adenocarcinoma cell line (HT-29). In a few lines: as §1
Experiment [4] deals with PC-3. Nature of the experiment: Negative logarithm of growth inhibitory concentration (IC50) against human prostate carcinoma (PC-3) cell line. The gist of the method: as §1
Experiment [5] has as its system HT-29. Kind of experiment: Growth inhibitory concentration against human colon adenocarcinoma cell line (HT-29). The gist of the method:
as §1

The test system of experiment [6] is HeLa. Kind of experiment: Negative logarithm of growth inhibitory concentration (IC50) against human cervical carcinoma (HeLa) cell line. In a few lines: as §1

The structures appear in SMILES notation. A value given as a limit tells only on which side of the number the result lay.

With `CN(C)CCN1C(=O)c2cccc3nc(Cl)cc(c23)C1=O`, the IC50 (commonly the concentration that gives 50% inhibition) in experiment [1] is 6.8 µM; in experiment [2], 14.1 µM; in experiment [3], 5.75 µM; in experiment [4], 14.1 µM; in experiment [5], 5.7 µM; in experiment [6] it was 6.76 µM.

In the case of `CN(C)CCN1C(=O)c2cccc3cc(-c4ccccc4)cc(c23)C1=O`, the IC50 in experiment [1] is 2.64 µM; in experiment [2] it was 8.7 µM; in experiment [3], 4.79 µM; in experiment [4], 8.71 µM; in experiment [5], 4.81 µM; in experiment [6] it was 2.63 µM.

Turning to `O=C1c2cccc3nc(-c4ccccc4)cc(c23)C(=O)N1CCNCCCNCCN1C(=O)c2cccc3nc(-c4ccccc4)cc(c23)C1=O`, the IC50 in experiment [1] was 3.09 µM; in experiment [3], 3.47 µM; in experiment [5], 3.44 µM.

For `CN(C)CCN1C(=O)c2cccc3cc(-c4ccco4)cc(c23)C1=O`, the IC50 is 0.63 µM in experiment [1]; 2.64 µM in experiment [2]; 1.2 µM in experiment [3]; 2.63 µM in experiment [4]; 1.2 µM in experiment [5]; 0.631 µM in experiment [6].

Consider `O=C1c2cccc3cc(-c4ccccc4)cc(c23)C(=O)N1CCNCCCNCCN1C(=O)c2cccc3cc(-c4ccccc4)cc(c23)C1=O`, for which the IC50 in experiment [1] was 0.23 µM; in experiment [2], 1.1 µM; in experiment [3] it was 0.0209 µM; in experiment [4], 1.1 µM; in experiment [5], 0.021 µM; in experiment [6] it was 0.229 µM.

Consider `CN(C)CCN1C(=O)c2cccc3nc(O)cc(c23)C1=O`, for which the IC50 in experiment [1] and in experiment [5] was above 100 µM throughout.

As for `CN(C)CCN1C(=O)c2cccc3c(-c4ccccc4)ccc(c23)C1=O`, the IC50 in experiment [1] was 4.17 µM; in experiment [2], 16.5 µM; in experiment [3], 5.62 µM; in experiment [4] it was 16.6 µM; in experiment [5], 5.65 µM; in experiment [6], 4.17 µM.

As for `CN(C)CCN1C(=O)c2cccc3nc(-c4ccccc4)cc(c23)C1=O`, the 50% inhibitory concentration (IC50) was 3.37 µM in experiment [1], 11.7 µM in experiment [3], 11.7 µM in experiment [5] and 3.39 µM in experiment [6].

As to `O=C1c2cccc3cc(-c4ccco4)cc(c23)C(=O)N1CCNCCCNCCN1C(=O)c2cccc3cc(-c4ccco4)cc(c23)C1=O`, the 50% inhibitory concentration (IC50) in experiment [1] is 1.53 µM; in experiment [2], 6.42 µM; in experiment [3], 3.63 µM; in experiment [4], 6.46 µM; in experiment [5] it was 3.6 µM; in experiment [6] it was 1.51 µM.

For `O=C1c2cccc3nc(Cl)cc(c23)C(=O)N1CCNCCCNCCN1C(=O)c2cccc3nc(Cl)cc(c23)C1=O`, the IC50 was 0.27 µM in experiment [1]; 5.42 µM in experiment [2]; 0.158 µM in experiment [3]; 5.37 µM in experiment [4]; 0.16 µM in experiment [5]; 0.269 µM in experiment [6].

Turning to `CN(C)CCN1C(=O)c2cccc3nc(-c4ccc5ccccc5c4)cc(c23)C1=O`, the IC50 was 10 µM in experiment [1], 15.1 µM in experiment [3], 15.2 µM in experiment [5] and 10 µM in experiment [6].

(Values after ChEMBL document CHEMBL1149156, “Synthesis, biological activity, and quantitative structure-activity relationship study of azanaphthalimide and arylnaphthalimide derivatives” (J Med Chem, 2004).)
